# An excerpt weighted towards active compounds, which were near 2.1% of everything screened.
# Runt-CBFb FRET – blocks binding of human RUNX1 Runt domain to CBFb | Q01196+Q13951 | Cerulean-Runt/Venus-CBFb FRET ratio 530/480, 1 h | inhibition, % at 20 µM | hit rate 0.46% among 220,000 | AID 1496;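 active = inhibition over about 50% at 20 µM in the single-dose screen, limit read from the data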;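 note: 0% = DMSO wells and 100% = excess unlabeled CBFb competitor control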
#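 Reagent – Venus-CBFb binding partner, 100 nM · Assay system – Cerulean-tagged RUNX1 Runt domain (FRET donor) fusion protein · Input – 100 nM per protein · Incubation – two 1 h room-temperature incubations shielded from light · Measured by – FRET fluorescence · Medium – Tris buffer pH 7.5 with salts and BSA · Benchmarks – unlabeled CBFb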
# m-calpain inh – inhibitors of pig calpain II; purified calpain II, fluorogenic peptide substrate, 30 min; inhibition, % at 16 µM; hit rate 0.37% among 220,000; AID 1236;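 active = inhibition above about 50%, limit read from the data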
# RanGTP-Impb inh – inhibitors of RanGTP-importin-beta interaction, primary screen, biochemical, FRET, CFP-Ran, YFP-importin-beta, homogeneous. cell-free CFP-Ran/YFP-importin-beta FRET ratio. inhibition, % (concentration not given with the values). hit rate 1.1% among 300,000. AID 2216;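 active = more than half of the replicate wells show a fall in the fluorescence ratio signal beyond about 16%, limit read from the data, passing the limit was not always enough; inconclusive = exactly half of the replicate wells pass the set limit; inactive = fewer than half of replicates pass the limit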;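 note: 0% = DMSO wells and 100% = Ran loaded with GDP instead of GTP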
# FAS-TE inh – blocks the thioesterase domain of human fatty acid synthase. recombinant FAS-TE, OMFH fluorogenic substrate, fluorescence endpoint. AID 602261. inhibition, % at 15 µM. P49327. hit rate 0.67% among 360,000;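 active = compounds whose normalised, plate-corrected inhibition of enzyme fluorescence in the single-dose primary screen is 50% or more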;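 note: 0% = DMSO with enzyme and 100% = substrate without enzyme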
# Runt-SMMHC FRET – Runt domain-CBFb-SMMHC interaction inhibition; hit rate 0.74% among 220,000; AID 1434; inhibition, % at 20 µM; Q01196+Q13951; Cerulean-Runt/Venus-CBFb-SMMHC FRET ratio 530/480, 1 h;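 active = mean inhibition across duplicate retests at 20 µM reaching about 50%, limit read from the data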;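 note: 0% = DMSO wells and 100% = wells with excess untagged CBFb-SMMHC; inhibitors lower the FRET ratio by blocking Runt binding to CBFb-SMMHC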
# FAS-TE inh conf – confirmation of human fatty acid synthase thioesterase inhibitors. hit rate 45% among 2,300. shares compounds with FAS-TE inh. recombinant FAS-TE, OMFH fluorogenic substrate, fluorescence. inhibition, % at 15 µM;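 active = compounds inhibiting the enzyme by at least 50% at 15 µM in any one of the replicates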;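 note: 0% = enzyme with DMSO only and 100% = wells lacking enzyme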
# An asterisk follows results filed as active; ? = inconclusive; / = not tested or not shown.
SMILES,Runt-CBFb FRET,m-calpain inh,RanGTP-Impb inh,FAS-TE inh,Runt-SMMHC FRET,FAS-TE inh conf
Cc1cccc([C@@H]2[C@@H]3C(=O)N(Cc4ccccc4)C(=O)[C@@H]3[C@]3(Cc4ccc(Cl)cc4)C(=O)N(c4ccccc4)C(=O)N23)c1,/,/,0,93*,/,23
COc1cc(/C=C/CN2CCN(CCC(C)C)C(CCO)C2)ccc1O (stereo unspecified),-2,3,1,-5,2,/
CN(Cc1ccccc1)C(=O)c1ccc(NC(=O)Cc2ccc(NC(=O)C3CCCN(C(=O)C4CCC4)C3)cc2)cc1 (stereo unspecified),/,/,/,-3,/,/
Cc1cccc(N2CCN(C(=O)COc3ccc4ccc(=O)oc4c3)CC2)c1C,/,/,-2,70*,/,83*
COC(=O)c1ccccc1NC(=S)N(Cc1ccc2c(c1)OCO2)Cc1cc2cc(OC)ccc2[nH]c1=O,1,-103,-1,68*,-1,31
COc1ccc(NC(=O)Nc2ccc3c(c2)C(=O)N([C@H](C)CO)C[C@H](C)[C@@H](CN(C)Cc2ccc(Cl)c(Cl)c2)OCCCC[C@@H](C)O3)cc1,/,/,/,62*,/,8
CC(C)Cc1ccc(CN2CCCC(NC(=O)CSc3nncn3C)C2)cc1 (stereo unspecified),/,/,3,-5,/,/
Cc1cn(CC(=O)NCCCN2CCCC2=O)c(=O)[nH]c1=O,/,/,/,-8,/,/
COc1ccc2c(c1)OC[C@H]1[C@H]2N2C(=O)CN(Cc3ccc(F)cc3)C(=O)[C@@]2(C)[C@H]1c1ccccc1,/,/,/,61*,/,41
C[C@@H]1CN([C@H](C)CO)C(=O)c2cc(NC(=O)Nc3ccc(F)cc3)ccc2O[C@@H](C)CCCCO[C@H]1CN(C)S(=O)(=O)c1ccc(Cl)cc1,/,/,/,69*,/,35
CS(=O)c1ccccc1-c1nc(-c2ccc([N+](=O)[O-])cc2)no1 (stereo unspecified),/,/,/,3,/,/
O=C(CN1CCN(S(=O)(=O)c2ccc(Cl)c(C(F)(F)F)c2)CC1)NC(=O)NC1CCCCC1,/,/,/,77*,/,20*
CCc1nc2ccc(C(=O)NCCc3c[nH]c4ccccc34)cn2c1N(C=O)CCC(C)C,/,/,/,6,/,/
Cc1cccc(C(=O)Oc2ccccc2/C=N/NC(=O)c2ccc(NC(=O)C(C)(C)C)cc2)c1,2,-77,-3,66*,0,18
O=C(NCc1ccc(C(F)(F)F)cc1)C1CC(c2c(Cl)cccc2Cl)=NO1 (stereo unspecified),0,20,3,55*,-5,55*
O=C(NC(=S)Nc1ccccc1)c1cc([N+](=O)[O-])ccc1N1CCOCC1,3,-15,-2,58*,2,51*
COc1ccc([C@@H]2[C@@H]3C(=O)N(C(C)(C)C)C(=O)[C@@H]3[C@]3(Cc4ccccc4)C(=O)N(c4cccc(F)c4)C(=O)N23)cc1,/,/,8,52*,/,-4
Cc1cccc(N(C(=O)c2snc(C(N)=O)c2N)C(C(=O)NCc2ccccc2)c2ccncc2)c1 (stereo unspecified),/,/,2,-4,/,/
Cc1ccc(C(=O)Cn2nnc(-c3cccs3)n2)cc1,-1,-21,1,2,-2,/
C=CCOc1c(/C=N\NC(N)=O)cccc1OC,2,-12,5,-6,-3,/
O=C1OCCN1C(=O)[C@H]1[C@H](c2ccc([N+](=O)[O-])cc2)C(c2ccccc2)=NN1c1ccccc1,/,/,/,78*,/,19
CC1CCN(S(=O)(=O)c2cc(C(=O)NC3(C)CCS(=O)(=O)C3)ccc2Br)CC1 (stereo unspecified),/,/,/,7,/,/
CN1CCN(NC(=O)CC(C)(C)C)CC1,1,-16,-2,-5,3,/
CCOc1cccc2cc(C(=O)NCCC3=CCCCC3)c(=O)oc12,-7,-6,-3,87*,-2,74*
O=Cc1c(N2CCCCC2)nc2ccccn2c1=O,1,-4,-3,-5,-4,/
SMILES,Runt-CBFb FRET,m-calpain inh,RanGTP-Impb inh,FAS-TE inh,Runt-SMMHC FRET,FAS-TE inh conf
C[C@H](NC(=O)c1nc[nH]c1C(=O)N[C@@H](CCCCNC(=O)OC(C)(C)C)C(=O)OC(C)(C)C)C(=O)OCc1ccccc1,/,/,0,87*,/,74*
O=C1OCCN1C(=O)[C@H]1[C@H](c2ccc(F)cc2)C(c2ccc(F)cc2)=NN1c1ccccc1,-7,-65,-4,74*,-10,4
CC(C)NC(=O)C1CCN(C(=O)C(C(=O)c2ccccc2)n2cc(Cl)ccc2=O)CC1 (stereo unspecified),1,1,7,-4,0,/
Cc1ccc(-n2c(SCC(=O)NCc3ccco3)nc3sc(C)c(C)c3c2=O)cc1,42,-21,1,-10,-3,/
CC(=O)N1CCN(CC(=O)NC(=O)Nc2ccc3c(c2)OCCO3)CC1,/,/,-2,-6,/,/
CCCCOC(=O)CSC1=C(C#N)C(c2ccccc2OCC)C(C#N)C(=O)N1 (stereo unspecified),2,-36,?,-3,4,/

# Bioassay records (PubChem BioAssay)
